Our source for the inhibition and IC50 values is ChEMBL document CHEMBL3352266.

Test [1] has as its target T1, Myeloperoxidase (Homo sapiens) (UniProt P05164).
T1 sequence (whole entry): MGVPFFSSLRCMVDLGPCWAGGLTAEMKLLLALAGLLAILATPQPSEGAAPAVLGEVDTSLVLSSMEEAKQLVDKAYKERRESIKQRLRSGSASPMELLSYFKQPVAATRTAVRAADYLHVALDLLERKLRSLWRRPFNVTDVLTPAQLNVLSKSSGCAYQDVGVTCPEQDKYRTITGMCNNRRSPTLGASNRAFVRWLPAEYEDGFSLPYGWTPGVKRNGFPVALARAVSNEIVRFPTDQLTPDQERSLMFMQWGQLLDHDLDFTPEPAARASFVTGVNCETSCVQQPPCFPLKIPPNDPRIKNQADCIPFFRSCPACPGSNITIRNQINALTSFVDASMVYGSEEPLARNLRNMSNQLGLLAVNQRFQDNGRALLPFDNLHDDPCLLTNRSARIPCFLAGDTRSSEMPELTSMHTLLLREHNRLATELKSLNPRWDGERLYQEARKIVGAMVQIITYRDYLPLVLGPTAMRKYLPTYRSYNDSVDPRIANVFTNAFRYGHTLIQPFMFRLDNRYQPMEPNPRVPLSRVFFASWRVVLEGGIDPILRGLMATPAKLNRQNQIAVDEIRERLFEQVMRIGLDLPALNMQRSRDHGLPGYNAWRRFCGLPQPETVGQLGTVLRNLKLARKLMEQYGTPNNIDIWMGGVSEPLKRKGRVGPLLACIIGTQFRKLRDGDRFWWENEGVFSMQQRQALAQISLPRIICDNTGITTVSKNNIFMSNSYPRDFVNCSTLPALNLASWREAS
Briefly: Inhibition of myeloperoxidase (unknown origin) assessed as reduction in H2O2 consumption by H2O2-specific electrode based assay. The gist of the method:
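An H2O2-specific electrode sat in a continuously stirred vessel holding 30 μM H2O2, 154 mM NaCl and varied inhibitor concentrations in 10 mM phosphate buffer, pH 7.4. H2O2 concentration was followed in real time to derive IC50.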

A further test deals with T2, Myeloperoxidase (Homo sapiens, UniProt P05164).
T2 sequence (P05164 whole entry): T1 sequence (whole entry)
Briefly: Inhibition of myeloperoxidase (unknown origin) assessed as reduction in enzymatic hypochlorous acid production by spectrophotometry based taurine chlorination assay. In kind it is single protein. The gist of the method: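 Started with 40 μM H2O2 and stopped after 5 min with catalase. Developed with an equal volume of 500 uM TMB and 100 μM NaI in 300 mM acetate, pH 5.4. Absorbance read at 650 nm. IC50 given as mean of ≥3 trials ± SD.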

Activity calls are given as the source filed them. The calls are words filed in the database; no cut-off is given here.

A word on the IC50: it is the point on the concentration scale where inhibition reaches its midpoint. Regarding `c1c2c(cc3c4n(nc13)CCS4)OCO2`, the inhibition entry in test [1] was “Active”. Further, the IC50 at Myeloperoxidase turned out to be 87 nM.
Take `c1ccc2c(c1)COc1c3ccccc3nn1-2`: the IC50 on Myeloperoxidase is 4150 nM.
On the same count and under the same terms, the figure for `COc1c2ccccc2nn1-c1ccccc1` is 2030 nM; for `CCCCCn1nc2ccccc2c1OC` it is 3880 nM.
Still for that read-out and setting: the figure for `CC(=O)OCC(C)n1c(=O)c2ccccc2n1C(C)=O` (configuration not stated) is more than 10000 nM; for `CCCCCCCCn1[nH]c2ccccc2c1=O` it is more than 10000 nM.
The same measure, in the same setting: the figure for `CC(CBr)n1c(=O)c2ccccc2n1CC(=O)N1CCOCC1` (configuration not stated) is more than 10000 nM; for `O=c1c2ccccc2[nH]n1CCO` it is 2470 nM; for `COc1c2ccccc2nn1-c1ccc(I)cc1` it is 2000 nM.
Turning to `c1ccc2c3n(nc2c1)CCCO3`, in test [1], the inhibition result was “Active”. The IC50 on Myeloperoxidase was 359 nM.
The like results for `CC(C)n1[nH]c2ccccc2c1=O` were, in that order, “Active” and 660 nM.
In the case of `COc1c2ccccc2nn1-c1cccc(Cl)c1`, the 50% inhibitory concentration (IC50) at Myeloperoxidase was found to be 4770 nM.
Regarding `CC(CCl)n1c(=O)c2ccccc2n1S(C)(=O)=O` (configuration not stated), on Myeloperoxidase, the IC50 is more than 10000 nM.
On the same count and under the same terms, under `C#Cc1ccc(-n2nc3ccccc3c2OC)cc1` stands 1100 nM; under `CC(=O)n1c2ccccc2c(=O)n1C(C)C`, more than 10000 nM.
Take `CC1COc2c3ccccc3nn21` (configuration not stated): the inhibition entry in test [1] was “Active”. The IC50 on Myeloperoxidase was 900 nM.
In the case of `COc1c2ccccc2nn1CCCCO`, the IC50 at Myeloperoxidase came out at 1790 nM.
Regarding `CC1(C)COc2c3ccccc3nn21`, at Myeloperoxidase, the IC50 is 1030 nM.
On the same count and under the same terms, the figure for `COc1c2ccccc2nn1-c1cccc(I)c1` is 1660 nM.
The same measure, in the same setting: the figure for `CC(=O)OCC(C)n1[nH]c2ccccc2c1=O` (configuration not stated) is 2120 nM.
Turning to `COc1c2ccccc2nn1C(C)C`, in test [1], the inhibition entry was “Active”. For the same compound, on Myeloperoxidase, the IC50 stood at 704 nM.
Taken in the same sequence, the figures for `CCCCn1nc2ccccc2c1OC` were “Active” and 910 nM.
On to `CC(C)n1c(=O)c2ccccc2n1S(C)(=O)=O`, for which, at Myeloperoxidase, the half-maximal inhibitory concentration (IC50) was more than 10000 nM.
On to `c1c2c(cc3c4n(nc13)CCCO4)OCO2`, for which, in test [1], the inhibition result was “Active”. In addition, on Myeloperoxidase, the IC50 turned out to be 403 nM.
Take `COc1c2ccccc2nn1CCCCCO`: on Myeloperoxidase, the IC50 was found to be 1540 nM.
Turning to `CCOc1c2ccccc2nn1C(C)C`, the inhibition entry in test [1] was “Active”. Also, the IC50 at Myeloperoxidase came out at 722 nM.
Taken in the same sequence, the figures for `c1ccc2c3n(nc2c1)CCCS3` were “Active” and 213 nM.
Taken in the same sequence, the figures for `CCCCn1[nH]c2ccccc2c1=O` were “Active” and 792 nM.
Consider `c1c2c(cc3c4n(nc13)CCCS4)OCO2`, for which, in test [1], the inhibition result was “Active”. Besides, on Myeloperoxidase, the half-maximal inhibitory concentration (IC50) is 140 nM.
`COCCOc1c2ccccc2nn1C(C)C`: at Myeloperoxidase, the IC50 is 1400 nM.
The same measure, in the same setting: the figure for `CCCCCCCCn1nc2ccccc2c1OCC` is more than 10000 nM.
On to `c1ccc2c3n(nc2c1)CCS3`, for which, in test [1], the inhibition result is “Active”. Further, on Myeloperoxidase, the IC50 stood at 94 nM.
As to `COCCn1nc2ccccc2c1OC`, the IC50 at Myeloperoxidase came out at 1080 nM.
In the case of `COc1c2cc3c(cc2nn1C(C)C)OCO3`, the inhibition entry in test [1] was “Active”. On Myeloperoxidase, the IC50 was 711 nM.
Taken in the same sequence, the figures for `CCCCn1nc2ccccc2c1OCC` were “Active” and 807 nM.
As for `CC(C)n1c(=O)c2ccccc2n1CC(=O)N1CCOCC1`, the IC50 on Myeloperoxidase is more than 10000 nM.
Still for that read-out and setting: under `CCCCCCCCn1nc2ccccc2c1OC` stands more than 10000 nM; under `O=c1c2ccccc2[nH]n1CCCO`, 1950 nM.
